Fewer inactive variants are shown than the library holds.
B1: tRNA (parent)
chain: GUUCCGUUGGCGUAAUGGUAACGCGUCUCCCUCCUAAGGAGAAGACUGCGGGUUCGAGUCCCGUACGGAACG

Variants of: B1
Experiment: yeast fitness relative to wild type (ratio to wild type); higher = fitter; tRNA-Arg(CCU), competitive growth, 37 C, YPD
Procedure, shortened: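 Changes in genotype frequencies gave Darwinian fitness relative to wild type. Frequencies were read by 100-nucleotide paired-end sequencing of gene amplicons before and after pooled Saccharomyces cerevisiae strains, carrying tRNA-Arg(CCU) gene variants at the native locus, were competed in YPD at 37°C for 24 hours in six replicates. A genotype was kept only with ≥ 100 starting reads, and estimates < 0.5 were set to 0.5.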
In the case of U7G G56A C62A, the yeast fitness is reported as 0.572. With U8A C30U G63A the yeast fitness was ≤ 0.5. For U7G U26C C49G, the yeast fitness was ≤ 0.5. In the case of U8A A14C C31A, the yeast fitness is reported as 0.571. With U7G C27G G39C U47C C49G A57G the yeast fitness was ≤ 0.5. With U7G G41C A69C the yeast fitness was ≤ 0.5. In the case of U7G A57G, the yeast fitness is reported as 0.72. For U8A C11A C24U G67C, the yeast fitness was ≤ 0.5. With U8A G12A C62U the yeast fitness was ≤ 0.5. Work on U8A G10U C22U A37G yielded a yeast fitness of 0.511. In the case of U8A G44A G67C, the yeast fitness is reported as ≤ 0.5. In the case of U8A G17A C62G, the yeast fitness is reported as ≤ 0.5. For U8A A14C, the yeast fitness was 0.692. Work on U8A A14G yielded a yeast fitness of 0.632. For U8A U28A C31G G44A G51C A65G, the yeast fitness was ≤ 0.5. U8A A43G gave a yeast fitness of 0.742. U7G G41A showed a yeast fitness of 0.776. With U7G A14U U19A C22U C61A the yeast fitness was ≤ 0.5. U8A C22G showed a yeast fitness of 0.7. In the case of U7G A65G C66U, the yeast fitness is reported as 0.876. For U7G G25C G56A, the yeast fitness was 0.697. With U8A G18A C30A U32A U35G C66U A69U the yeast fitness was ≤ 0.5. Variant U8A G9C G38A A40C U59C has a yeast fitness of 0.638. With U7C U53A A70G the yeast fitness was ≤ 0.5. With U8A G39C A57G A65G the yeast fitness was ≤ 0.5. With U7G U13C C31U the yeast fitness was 0.903. In the case of U8A C11U, the yeast fitness is reported as 0.633. In the case of U7G U28C G41C G58C, the yeast fitness is reported as ≤ 0.5. Variant U7G C31U A69U has a yeast fitness of 0.628. With U8A C27A G68C the yeast fitness was ≤ 0.5. With U7G G10C G44C A69U the yeast fitness was 0.617. With U7G C27G C30A C62G the yeast fitness was ≤ 0.5. U7C U64A showed a yeast fitness of 0.923. With U7G C22G G50A the yeast fitness was 0.514. Variant U8A C22G C46G C66U has a yeast fitness of 0.567. In the case of U8A C29A A43G A57U, the yeast fitness is reported as ≤ 0.5. Variant U8A A20U A70C has a yeast fitness of 0.56. In the case of U7G A21C G44C A69U, the yeast fitness is reported as ≤ 0.5. With U8A C24A C30U C31U G48C C66U the yeast fitness was ≤ 0.5. U8A G12A A14C C31A G41C C49A G56A gave a yeast fitness of 0.563. For U8A C29A, the yeast fitness was ≤ 0.5. Variant U8A C34U G67A A69G has a yeast fitness of 0.568. With U8A A14C C31A G41C C49A the yeast fitness was 0.562. For U7G A20G C27U C49G G52C A70G, the yeast fitness was ≤ 0.5. For U7G A14G U35G C46A G63C A65U, the yeast fitness was ≤ 0.5. For U8A U13A G48C, the yeast fitness was 0.516. In the case of U7C U53G, the yeast fitness is reported as ≤ 0.5. Work on U8A C66A yielded a yeast fitness of 0.568. In the case of U8A U26C G38A, the yeast fitness is reported as ≤ 0.5. Variant U7G U8C A70U has a yeast fitness of 0.588. For U7G G41C G58C, the yeast fitness was ≤ 0.5. In the case of U8A A36U C55G G58A U59C A69C, the yeast fitness is reported as ≤ 0.5. With U8A C61A the yeast fitness was 0.753. Variant U8A A20U A21U G25A A43U has a yeast fitness of 0.584. In the case of U8A G10A G58C A69U, the yeast fitness is reported as ≤ 0.5. For U8A G18C C24A U32C A70U, the yeast fitness was ≤ 0.5. For U7G C11A C22G C30G, the yeast fitness was ≤ 0.5. For U8A C31G A57C C61U, the yeast fitness was 0.506. In the case of U8A C49G A57C, the yeast fitness is reported as ≤ 0.5. For U7G C24U A45G, the yeast fitness was 0.601. In the case of U8A C34U C55G, the yeast fitness is reported as ≤ 0.5. For U8A G9C U54A, the yeast fitness was ≤ 0.5. In the case of U8A U13A, the yeast fitness is reported as 0.606. In the case of U8A C11A A36G C61G, the yeast fitness is reported as ≤ 0.5. With U8A U19A G50C the yeast fitness was ≤ 0.5. U7G C62U showed a yeast fitness of 0.893. With U8A A21G C27U G52C the yeast fitness was ≤ 0.5. In the case of U8A G18C C24A U32C G52C G56A, the yeast fitness is reported as ≤ 0.5. Work on U8A G48C yielded a yeast fitness of 0.761. Work on U8A C31G yielded a yeast fitness of 0.679. For U7G G39A C66U A69U, the yeast fitness was ≤ 0.5. With U8A C24U C31G the yeast fitness was ≤ 0.5. With U7G A21C U59A the yeast fitness was ≤ 0.5. Work on U8A G10A G39A yielded a yeast fitness of 0.626. For U8A C24A U28C C61U U64A A69G, the yeast fitness was ≤ 0.5. For U8A A15U C29G G41A C49G A57G, the yeast fitness was ≤ 0.5. For U7G A21G U26C C31A G38C, the yeast fitness was ≤ 0.5. In the case of U7G G38A A40G C66A, the yeast fitness is reported as ≤ 0.5. For U7G C34A, the yeast fitness was 0.757. Variant U7G U59G has a yeast fitness of 0.705. In the case of U7G C31U C33G A42U, the yeast fitness is reported as 0.563. For U7G C30U A36G C55G, the yeast fitness was ≤ 0.5. Variant U8A A40U A70C has a yeast fitness of 0.547. In the case of U8A G23A C30G U59A A70C, the yeast fitness is reported as ≤ 0.5. In the case of U8A C30G, the yeast fitness is reported as ≤ 0.5. U8A C30U showed a yeast fitness of 0.665. Work on U8A G25A C29G A37C yielded a yeast fitness of 0.646. In the case of U7G A15G, the yeast fitness is reported as 0.913. In the case of U7G G12C G23C C29G A57U C60A G68C, the yeast fitness is reported as ≤ 0.5. U8A G10A A69U showed a yeast fitness of 0.542. With U7G C22G U28A C31G C55A G68C the yeast fitness was ≤ 0.5. In the case of U8A G9A A36C C61G G67C, the yeast fitness is reported as 0.797. With U7G C27U the yeast fitness was 0.792. For U8A C31G A42G G52C, the yeast fitness was ≤ 0.5. For U7G C27G A40U C49G, the yeast fitness was ≤ 0.5. For U8A A14G C46U G50C C55U A57U C62G A70U, the yeast fitness was ≤ 0.5. With U8A G12C U47C the yeast fitness was ≤ 0.5. For U8A A20C U35A G38C A69U, the yeast fitness was 0.597. For U8A G18A G25A C33U G51A G56A, the yeast fitness was 0.614. For U8A C34U, the yeast fitness was 0.508. With U8A C34G A65U C66A the yeast fitness was ≤ 0.5. For U7G G39C A57G, the yeast fitness was ≤ 0.5. For U8A G10C C11U C24U A42C U47C G68C, the yeast fitness was ≤ 0.5. For U8A U19C G48C U59A C61U C66U, the yeast fitness was ≤ 0.5. With U8A G68C the yeast fitness was 0.661. In the case of U7G A70U, the yeast fitness is reported as 1.01. U8A C22U G38C C49G gave a yeast fitness of 0.602. Work on U8A C49U A69U yielded a yeast fitness of 0.537. For U8A U13A A20C A21U A42U, the yeast fitness was ≤ 0.5. U7G A36C showed a yeast fitness of 0.614. U8A A43U C55U showed a yeast fitness of 0.537. In the case of U8A A14G C31U G58A C61G C66U, the yeast fitness is reported as ≤ 0.5. Work on U7G C11G C34U G41A yielded a yeast fitness of 0.525. In the case of U8A A40G C61G, the yeast fitness is reported as ≤ 0.5. With U8A C11A C31G the yeast fitness was ≤ 0.5. With U8A A20C U35A G38C the yeast fitness was ≤ 0.5. With U8A C22U A43G C66A the yeast fitness was ≤ 0.5. For U8A C30G G56C A57G G68A A69C, the yeast fitness was ≤ 0.5. In the case of U8A C24G A40G C49U G56C, the yeast fitness is reported as ≤ 0.5. For U8A C55U G68A, the yeast fitness was 0.578. With U8A G18C G48C A65G the yeast fitness was ≤ 0.5. In the case of U8A C24G G48C C49U U64A, the yeast fitness is reported as ≤ 0.5. With U8A A36U C55G U59C the yeast fitness was 0.579. In the case of U7G A15C U16A C33G A37C C49A U53C, the yeast fitness is reported as ≤ 0.5. For U8A U26C G52C, the yeast fitness was ≤ 0.5. For U8A U16G C30U C33G A37C A43G, the yeast fitness was ≤ 0.5. For U7G G23A C29U A36U, the yeast fitness was ≤ 0.5. In the case of U7G G25C, the yeast fitness is reported as 0.958. For U7G C29A C34A C62A, the yeast fitness was ≤ 0.5. In the case of U8A C31G C34U C55U G58A C61U, the yeast fitness is reported as ≤ 0.5. In the case of U8A G12A A21G, the yeast fitness is reported as ≤ 0.5. In the case of U7G U35A A43C, the yeast fitness is reported as 0.532. With U8A G38C G48A the yeast fitness was ≤ 0.5. With U8A C24A A70U the yeast fitness was ≤ 0.5. In the case of U7G C29G C46U A65U, the yeast fitness is reported as ≤ 0.5. U7G A40U showed a yeast fitness of 0.985. In the case of U7G A15C C24U A43G G51A U54C G67C, the yeast fitness is reported as 0.78. With U8A C27A A37U G67U the yeast fitness was 0.612. In the case of U8A C11A G56C, the yeast fitness is reported as ≤ 0.5. Variant U7G U19C has a yeast fitness of 0.767. U7G A15G U19C A21G G41A showed a yeast fitness of 0.535. In the case of U7G C30U G38A G50A, the yeast fitness is reported as 0.589. Work on U8A A14G C49G yielded a yeast fitness of 0.538. In the case of U8A C11G C34G C60G A65U, the yeast fitness is reported as ≤ 0.5. For U8A G12A A14C C60U G67C, the yeast fitness was ≤ 0.5. With U8A C11U G25A C33A A40U the yeast fitness was ≤ 0.5. In the case of U7G U19A C22G C24G A40G C55G G68C, the yeast fitness is reported as ≤ 0.5. U7G C55G gave a yeast fitness of 0.655. With U7G C30U U47A the yeast fitness was ≤ 0.5. In the case of U7G C29G C46U G50U, the yeast fitness is reported as ≤ 0.5. For U7G G39A C55U G68C, the yeast fitness was 0.594. With U8A C29U C34U G58C the yeast fitness was ≤ 0.5. With U7G U35A C49G C60A the yeast fitness was ≤ 0.5. With U7G U28C the yeast fitness was 0.808. With U8A G18A C30A U32A U35A G67A the yeast fitness was ≤ 0.5. In the case of U8A G10C C29A A40U C55G, the yeast fitness is reported as 0.533. For U8A U32G A37G, the yeast fitness was ≤ 0.5. For U7G C11U G12C C33U G58C, the yeast fitness was ≤ 0.5. In the case of U7G U32A U35C C61G, the yeast fitness is reported as ≤ 0.5. Work on U8A C31U A69C yielded a yeast fitness of 0.557. In the case of U7G C24U C33U, the yeast fitness is reported as 0.568. In the case of U7G U13A, the yeast fitness is reported as 0.898. In the case of U8A U16A C29G A40G A42G C46G A65U, the yeast fitness is reported as ≤ 0.5. Work on U7G C27G U28G yielded a yeast fitness of 0.531. For U8A G18A U32A G58A, the yeast fitness was ≤ 0.5. U8A G12A C33U A65U gave a yeast fitness of 0.562. U8A U19C C31A U35G A43G U47C G52C G67A gave a yeast fitness of 0.575.

Reference: the RNAGym collection of RNA variant scans (doi:10.1126/science.aae0568)
